What was measured:
hTERT-BJ [1] = experiment: Induction of autophagy in human hTERT-BJ cells transformed with hTert, small t, shRNAs against p53 and pRb and H-RasV12-ER assessed as increase in LC3-2 to LC3-1 ratio at 5 uM after 24 hrs by immunoblot analysis relative to control; type: functional
In short: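 Fully transformed BJ fibroblasts (hTert, small t, shRNAs to p53 and pRb, H-RasV12-ER) grown at 37 °C, 5% CO2 in 10% FBS medium; treated 24 h at 5 μM. Triton lysis, 14% SDS-PAGE, LC3 immunoblot; LC3-II/LC3-I band ratio relative to DMSO-treated control, under 2-fold induction deemed insignificant.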

hTERT-BJ [2] = experiment: Inhibition of mitotic progression in human hTERT-BJ cells transformed with hTert, small t, shRNAs against p53 and pRb and H-RasV12-ER assessed as increase in phosphorylated histone H3 (Ser10) level at 5 uM after 24 hrs by immunoblot analysis relative to control; type: functional
In short: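 Fully transformed BJ fibroblasts (hTert, small t, shRNAs to p53 and pRb, H-RasV12-ER) treated 24 h at 5 μM. Immunoblot protocol as for HeLa. pH3 (Ser10) band intensity expressed as fold of DMSO control; under 2-fold counted as insignificant.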

[3] = Antiproliferative activity against human BJ cells after 72 hrs by MTT assay; type: cell-based
In short: (§1)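 Cells cultured at 37 °C, 5% CO₂ in medium with 10% FBS and penicillin/streptomycin, used within 12-20 passages. Seeded at 2.5×10^3 cells/well for 24 h, then compound added from DMSO stocks at 200-fold final concentration (final DMSO 0.5% v/v). After 72 h, 0.5 mg/mL MTT for 3 h, formazan dissolved in DMSO, A570 read. IC50 from sigmoidal fit; three independent determinations.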

[4] = Antiproliferative activity against human Ist1 cells after 72 hrs by MTT assay; type: functional; in short: as §1
[5] = Antiproliferative activity against human NCC59 cells after 72 hrs by MTT assay; type: functional; in short: as §1
AZ-521 cell line = experiment: Antiproliferative activity against human AZ-521 cells after 72 hrs by MTT assay; type: functional; settings: AZ-521, 72 h; in short: as §1
[6] = Antiproliferative activity against human SGCC-GC38 cells after 72 hrs by MTT assay; type: functional; in short: as §1
MKN-45 = experiment: Antiproliferative activity against human MKN45 cells after 72 hrs by MTT assay; type: functional; settings: MKN-45, 72 h; in short: as §1
[7] = Antiproliferative activity against human NCC19 cells after 72 hrs by MTT assay; type: functional; in short: as §1
HT-29 = experiment: Antiproliferative activity against human HT-29 cells after 72 hrs by MTT assay; type: functional; settings: HT-29, 72 h; in short: as §1
HCT-116 = experiment: Antiproliferative activity against human HCT116 cells after 72 hrs by MTT assay; type: functional; settings: HCT-116, 72 h; in short: as §1
MCF7 = experiment: Antiproliferative activity against human MCF7 cells after 72 hrs by MTT assay; type: functional; settings: MCF7, 72 h; in short: as §1
A549 = experiment: Antiproliferative activity against human A549 cells after 72 hrs by MTT assay; type: functional; settings: A549, 72 h; in short: as §1
U2OS = experiment: Antiproliferative activity against human U2OS cells after 72 hrs by MTT assay; type: functional; in short: as §1
[8] = Antiproliferative activity against human AC10 cells at 50 uM after 72 hrs by MTT assay; type: cell-based
TAMH = experiment: Antiproliferative activity against mouse TAMH cells at 50 uM after 72 hrs by MTT assay; type: cell-based
BJ [9] = experiment: Induction of apoptosis in human BJ cells assessed as activation of caspase-3/7 up to 5 uM after 48 hrs by caspase-Glo 3/7 luminescent assay; type: cell-based
In short: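 Normal and transformed BJ cells treated 48 h across a concentration series. Caspase-3/7 activity by Caspase-Glo 3/7 luminescence, normalized to viable cell number from MTT. Mean ± S.D., n=3; two-tailed unpaired t tests.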

[10] = Antiproliferative activity against human SNU1750 cells after 72 hrs by MTT assay; type: functional; in short: as §1
Salmonella typhimurium = experiment: Genotoxicity in Salmonella typhimurium TA98 after 48 hrs in presence of S9 fraction by Ames test; type: toxicity, organism-based; settings: salmonella enterica subsp. enterica serovar typhimurium, s9, 48 h
BJ [11] = experiment: Antiproliferative activity against human BJ cells assessed as reduction in cell viability at 5 uM incubated for 4 days followed by compound washout measured after 11 days by cell counting method; type: cell-based; settings: 96 h
In short: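 Normal BJ fibroblasts synchronized in G1 by 2-day serum starvation (0.1% FBS), released into 10% FBS medium and exposed to 5 μM for 2, 4 or 11 days. After 2 or 4 days drug removed and growth continued in fresh medium up to 11 days. Total cell numbers by automated counter; mean ± S.D., n>6.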

[12] = Half life in pooled female rat liver microsomes at 3 uM preincubated for 5 mins followed by NADPH addition measured after 45 mins by LC-MS/MS method; type: ADME, microsome
In short: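 Pooled female or male rat liver microsomes (0.3 mg protein/mL) with 3 μM substrate in 0.1 M phosphate buffer pH 7.4, pre-incubated 5 min at 37 °C, started with 1 mM NADPH. Samples at 0-45 min quenched in cold acetonitrile with internal standard, analysed by LC-MS/MS. Triplicates; midazolam positive control, no-NADPH negative control.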

Mus musculus = experiment: Toxicity in BALB/c athymic nu/nu mouse xenografted with human HCT15 cells assessed as effect on body weight at 20 mg/kg, ip bid administered 12 days; type: organism-based; settings: in vivo, 288 h
In short: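 Female BALB/c nu/nu mice aged 5–7 weeks, implanted subcutaneously in the flank with 5×10^6 HCT15 cells. At mean tumour 100–300 mm³, randomised into groups of 6. Given 20 mg/kg ip twice daily for 12 days, vehicle 10% DMSO/50% PEG400 in water pH 5.0.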

HeLa [13] = experiment: Induction of autophagy in human HeLa cells assessed as increase in LC3-2 to LC3-1 ratio at 1.25 uM after 6 hrs by immunoblot analysis relative to control; type: functional
In short: (§2)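 HeLa cells exposed 6 h to test agent (0.625–10 μM series) or chloroquine (1.25–100 μM series) vs DMSO; lysed in 1% Triton buffer (25 mM Tris pH 8.0, 150 mM NaCl, DTT, protease/phosphatase inhibitors), 14% SDS-PAGE, immunoblot with anti-LC3, anti-pH3(Ser10), β-actin loading. LC3-II/LC3-I band intensity ratio expressed relative to DMSO control.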

HeLa [14] = experiment: Induction of autophagy in human HeLa cells assessed as increase in LC3-2 to LC3-1 ratio at 10 uM after 6 hrs by immunoblot analysis relative to control; type: functional; in short: as §2
HeLa [15] = experiment: Induction of autophagy in human HeLa cells assessed as increase in LC3-2 to LC3-1 ratio at 0.625 uM after 6 hrs by immunoblot analysis relative to control; type: functional
In short: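 HeLa cells were exposed for 6 h to the compound at 0.625, 1.25, 2.5, 5 or 10 µM, or to DMSO. Cells were lysed in 1% Triton buffer (pH 8.0) with protease and phosphatase inhibitors. Lysates were resolved by 14% SDS-PAGE and immunoblotted for LC3, with β-actin probed. The LC3-II/LC3-I band-intensity ratio was expressed relative to the DMSO control.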

Structure (SMILES): N#C/C(=C\c1cccc2cnccc12)c1c[nH]c2ccccc12
- fold change (FC) (hTERT-BJ [1]): 5
- fold change (FC) (hTERT-BJ [2]): 7.3
- GI50 at 72 h [3]: 8.1 µM
- GI50 [4]: 2200 nM
- GI50 [5]: 900 nM
- GI50 (AZ-521 cell line): 2400 nM
- GI50 [6]: 1900 nM
- GI50 (MKN-45): 1000 nM
- GI50 [7]: 4.6 µM
- GI50 (HT-29): 900 nM
- GI50 (HCT-116): 1800 nM
- GI50 (MCF7): 1200 nM
- GI50 (A549): 2000 nM
- GI50 (U2OS): 1500 nM
- Activity [8]: 77.6%
- Activity (TAMH): 57.3%
- Activity (BJ [9]): Non-Toxic
- GI50 [10]: 700 nM
- Activity (Salmonella typhimurium): Non-Toxic
- Activity (BJ [11]): Non-Toxic
- half-life at 3 µM [12]: 40.2 min
- Activity (Mus musculus): Non-Toxic
- fold change (FC) (HeLa [13]): 2.3
- fold change (FC) (HeLa [14]): 4.3
- fold change (FC) (HeLa [15]): 1
